High-throughput results (PubChem)
OX1R antag-1 = OX1R (HCRTR1) antagonists, primary screen, fluorescence, CHO/OX1R cells, Fluo-8 calcium, orexin A. 330,000 tested, 0.43% active. inhibition, % at 5 µM. Fluo-8 calcium fluorescence;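 active means inhibition above its plate's threshold, mean inhibition of all tested compounds on the plate plus 3 SD, cut at about 37% in these data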;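 further: 0% = orexin A challenge wells and 100% = SB-334867-A antagonist wells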
GPR7 antagonist = GPR7 receptor antagonists, primary screen, cell-based, fluorescence, single concentration. Neuropeptides B/W receptor type 1 (Homo sapiens), P48145. inhibition, % at 4.4 µM. 290,000 tested, 1.1% active. GPR7-expressing cells, fluorescence antagonist assay; in the data active means inhibition above about 16%, passing the limit was not always enough;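 further: cells stimulated with the agonist NPW; 0% = agonist with vehicle and 100% = vehicle without agonist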
TAAR1 ag = human TAAR1 agonists, primary screen, Fluo-8 calcium fluorescence, CHO RD-HGA16 cells; Trace amine-associated receptor 1 (Homo sapiens), Q96RJ0; vehicle wells 0%, saturating PEA agonist 100%; activation, % at 3 µM; 360,000 tested, 0.99% active; AID 624467, 2012;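 active means activation above the mean activation of all test compounds in the run plus 3 SD, cut at about 38% in these data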
Target sequence (Q96RJ0 whole entry, looked up): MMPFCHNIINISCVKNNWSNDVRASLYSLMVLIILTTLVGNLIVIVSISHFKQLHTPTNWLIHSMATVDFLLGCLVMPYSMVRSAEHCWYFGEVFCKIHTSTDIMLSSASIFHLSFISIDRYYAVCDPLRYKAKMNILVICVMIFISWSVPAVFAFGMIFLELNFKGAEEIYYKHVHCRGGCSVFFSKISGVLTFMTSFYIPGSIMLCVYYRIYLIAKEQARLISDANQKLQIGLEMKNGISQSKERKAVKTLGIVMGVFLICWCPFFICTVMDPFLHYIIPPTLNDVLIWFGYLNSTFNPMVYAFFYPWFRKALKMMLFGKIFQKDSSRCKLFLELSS
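Signal – calcium-sensitive Fluo-8 signal, excitation 470-495, emission 515-575 nm · System – RD-HGA16 (CHO) cells co-expressing Gα16 and hTAAR1 · Incubation – 17-24 h seeding, 75 min 37 °C dye, 30 min RT · Compound dosing – 3 µM single concentration · Repeats – no replicates (n 1)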
OX1R antag-2 = antagonists of human orexin 1 receptor (OX1R) | Orexin/Hypocretin receptor type 1 (Homo sapiens), O43613 | OX1R-expressing cells, FRET antagonist read-out | inhibition, % at 6.6 µM | 330,000 tested, 1.8% active; in the data active means inhibition mostly above about 38%, no sharp cut-off; inactive means mostly below about 40%;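 further: 0% = agonist challenge alone and 100% = reference antagonist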
TAAR1 antagonist = human TAAR1 antagonists, primary screen, Fluo-8 calcium fluorescence, CHO RD-HGA16 cells | AID 624466, 2012 | Trace amine-associated receptor 1 (Homo sapiens), Q96RJ0 | antagonist | 360,000 tested, 1.5% active | inhibition, % at 3 µM;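 active means inhibition above a per-plate cutoff, the mean inhibition of test compounds on that plate plus 3 SD, cut at about 49% in these data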;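 further: 0% = DMSO plus EC80 beta-PEA response and 100% = DMSO alone without agonist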
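Test system – hTAAR1-expressing CHO RD-HGA16 cells, Gα16-coupled · Also added – β-PEA at EC80 concentration, post-compound challenge · Compound – 3 µM, single point · Incubation – dye loading 75 min at 37 °C, then 30 min room temperature · Measured by – Fluo-8 intracellular calcium dye fluorescence, real-time kinetic reads · Benchmarks – vehicle and agonist controls · Replicates – singlicate, one well per test compound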
CHO parental Ca = ATP-evoked calcium signal inhibitors, parental CHO, primary screen, counter-screen for OX1R antagonist project, cell-based, fluorescence, Fluo-8 calcium dye | AID 463079, 2010 | 330,000 tested, 0.63% active | inhibition, % at 5.6 µM | parental CHO-K1, ATP-induced calcium, Fluo-8 fluorescence;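 active means inhibition above that plate's mean sample inhibition plus 3 SD, cut at about 26% in these data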;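 further: 0% = ATP-challenged DMSO wells and 100% = DMSO wells without ATP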
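test system = CHO parental line | reagent = ATP stimulus | measured by = intracellular calcium via Fluo-8 no-wash fluorescent dye | control set = ATP and no-ATP DMSO wells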
Active calls of the source: *; . = not tested or not shown. In the library only some 4.5% were active in any assay of this set; here they are far more common.

SMILES	OX1R antag-1	GPR7 antagonist	TAAR1 ag	OX1R antag-2	TAAR1 antagonist	CHO parental Ca
CCn1c(SCC(=O)c2ccc3ccccc3c2)nnc1-c1ccco1	-3.4	-6.6	3.6	73.6*	2.2	-8.9
COc1ccccc1NC(=O)COC(=O)c1c[nH]c2ccccc12	26.8	.	7.9	22.7	49.5*	-11.5
O=C1N=c2ccc(Br)cc2=C1c1sc(=O)[nH]c1O	-21.2	8.8	.	41.5*	.	2.8
O=[N+]([O-])c1ccc(-c2csc(N3CCc4ccccc4C3)n2)cc1	-18.6	-8.8	39.5*	2.6	-1.9	-6.5
CC(C)(C)OC(=O)N1CCC(C(=O)Nc2cccc(C(=O)NCCCc3ccccc3)c2)CC1	.	.	18.6	.	47.9	.
COc1cccc(/C=N/Nc2nc3ccccc3n3cnnc23)c1O	-5.9	-10.3	4.9	67.0*	-0.9	-2.3
CC(C)[C@H](NC(=O)c1ccccc1)C(=O)OCC(=O)Nc1ncc(Cl)cc1Cl	-14.4	.	-0.8	5.1	-2.4	-11.6
COc1cccc(Nc2ncnc3ccc(Br)cc23)c1	.	.	0.7	.	-39.9	.
OC(CN(c1ccccc1)c1ccccc1)Cn1cnc2ccccc21 (stereo not drawn)	31.0	-2.2	8.9	29.5	57.4*	0.3
NC1=NC(=O)/C(=C/c2ccccc2OCC(=O)Nc2ccc(F)cc2)S1	-14.5	.	0.5	4.2	7.6	2.2
COc1ccc(C(=O)Oc2ccc[nH]c2=O)cc1	-12.1	5.2	6.5	11.1	3.5	4.8
COc1ccccc1NS(=O)(=O)c1cccc(NC(=O)c2cncc(Br)c2)c1	-2.6	.	21.2	16.8	51.4*	-22.8
CCn1nc(C)c(CNC(=O)CCc2nnc(-c3ccc(C(C)=O)s3)o2)c1C	-16.8	-0.7	5.6	63.3*	5.4	-10.5
Cc1cc(C)c2cc(C#N)c(NCCNC(=O)c3cccnc3)nc2c1	.	.	-1.9	.	-24.1	.
COc1cc2sc3cc(NCc4ccc(C)o4)ccc3c(=O)c2cc1OC	4.0	.	0.7	45.3*	17.4	-18.1
CCOc1ccc(-c2nnc(SCC(=O)Nc3ccc4c(c3)c3ccccc3n4CC)n2N)cc1	-17.3	7.2	3.2	12.7	6.3	-18.8
Nc1cc(=O)[nH]c(SCC(=O)NCCC2=CCCCC2)n1	-11.1	.	13.6	13.9	-2.0	-10.4
O=S(=O)(NCc1ccc(F)cc1)c1ccccc1Br	-3.4	.	1.1	4.5	-16.6	-4.1
Cc1ccc2nc(NC(=O)c3ccccn3)sc2c1	33.2	1.2	4.0	29.4	18.5	27.2*
CC(NC(=O)c1cccnc1Sc1ccccc1)c1ccc(S(N)(=O)=O)cc1 (stereo not drawn)	-8.3	-10.8	1.8	12.5	4.5	-5.5
COCCNC(=O)c1cc2ncc(Br)cn2n1	-11.3	-1.4	9.1	14.7	-0.4	-3.9
COc1ccc(-c2cc(=Nc3c(C)n(C)n(-c4ccccc4)c3=O)c3ccccc3o2)cc1	-12.2	0.5	-0.5	54.9*	7.0	-9.9
Cc1ccc(NS(=O)(=O)c2ccc(-c3coc(C)n3)cc2)c(Cl)c1	.	.	1.2	.	15.6	.
Nc1nnc(SCC(=O)OCC(=O)Nc2ccc(Br)cc2)s1	8.9	-3.8	44.1*	11.7	1.2	2.0
CN1CCN(c2ccc(NC(=O)c3ccc(Oc4ccccc4)cc3)cc2)CC1	-10.3	-2.7	37.5*	12.5	4.8	-3.3
O=C(O)c1cccc(NC2=C(Cl)C(=O)c3ccccc3C2=O)c1	.	-2.9	-1.3	.	9.5	.
CS(=O)(=O)c1ccc(-n2nnc3ccccc32)c([N+](=O)[O-])c1	-21.3	-11.3	-2.5	30.6	-9.4	-29.6
CCCCC[n+]1ccn(C2=C([O-])c3ccccc3C(=O)/C2=N\S(=O)(=O)c2ccc(Br)cc2)c1	-36.6	-12.6	0.2	13.5	-27.1	-20.9
CCCc1ccc(Oc2cn[nH]c2-c2ccc(O)cc2O)cc1	22.0	-7.3	20.2	-6.2	18.2	34.7*
